ChEMBL document CHEMBL4043285 (J Med Chem, 2018)

Assays:
[1] = Inhibition of Aurk mouse L929sA cells transfected with human Fas assessed as reduction in cell growth after 24 hrs in presence of TNF by Hoechst 33342 staining-based microscopic assay
Procedure, shortened: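 L929sAhFAS cells exposed to compound; total cell number is counted after 24 h. IC50 is fitted from a dose–response curve of cell growth.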

[2] = molecular target: T1, Receptor-interacting serine/threonine-protein kinase 1 (Mus musculus) (UniProt Q60855); test: Inhibition of RIPK1 in mouse L929sA cells transfected with human Fas assessed as inhibition in TNF-induced necroptosis at 3 uM pretreated for 0.5 hrs followed by TNF and zVAD.fmk addition measured after 3 hrs by Hoechst 33342/propidium iodide staining-based assay relative to control; assay type: cell-based
T1 sequence (whole entry): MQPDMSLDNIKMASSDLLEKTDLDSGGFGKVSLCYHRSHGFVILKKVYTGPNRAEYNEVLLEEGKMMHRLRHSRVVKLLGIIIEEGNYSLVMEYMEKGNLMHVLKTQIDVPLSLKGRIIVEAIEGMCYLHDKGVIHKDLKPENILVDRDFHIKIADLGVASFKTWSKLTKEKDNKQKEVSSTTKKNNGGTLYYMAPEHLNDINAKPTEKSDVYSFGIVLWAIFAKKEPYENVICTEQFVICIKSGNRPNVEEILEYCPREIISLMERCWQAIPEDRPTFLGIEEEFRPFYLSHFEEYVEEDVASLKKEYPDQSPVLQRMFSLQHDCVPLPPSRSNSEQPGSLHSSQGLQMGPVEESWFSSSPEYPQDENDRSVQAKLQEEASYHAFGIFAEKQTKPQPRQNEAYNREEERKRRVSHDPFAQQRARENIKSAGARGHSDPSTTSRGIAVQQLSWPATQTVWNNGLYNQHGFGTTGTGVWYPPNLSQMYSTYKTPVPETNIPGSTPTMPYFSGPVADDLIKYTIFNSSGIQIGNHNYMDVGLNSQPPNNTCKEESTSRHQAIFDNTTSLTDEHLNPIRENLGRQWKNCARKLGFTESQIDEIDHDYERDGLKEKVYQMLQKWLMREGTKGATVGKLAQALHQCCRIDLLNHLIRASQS

[3] = Inhibition of Aurk mouse L929sA cells transfected with human Fas assessed as increase in nuclear area after 24 hrs in presence of TNF by Hoechst 33342 staining-based microscopic assay
Procedure, shortened: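 L929sAhFAS cells treated with compound; mean nuclear area is measured and fitted as a sigmoidal dose–response curve.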

[4] = system: Aurk (Aurora kinase); test: Inhibition of Aurk in mouse L929sA cells transfected with human Fas assessed as reduction in cell growth at 3 uM after 24 hrs in presence of TNF by Hoechst 33342 staining-based microscopic assay relative to control
[5] = system: Aurk (Aurora kinase); test: Inhibition of Aurk in mouse L929sA cells transfected with human Fas assessed as increase in nuclear area at 3 uM after 24 hrs in presence of TNF by Hoechst 33342 staining-based microscopic assay relative to control; assay type: cell-based
[6] = molecular target: T1, Receptor-interacting serine/threonine-protein kinase 1 (Mus musculus); test: Inhibition of RIPK1 in mouse L929sA cells transfected with human Fas assessed as inhibition in TNF-induced necroptosis at 3 uM pretreated for 24 hrs followed by TNF and zVAD.fmk addition measured after 3 hrs by Hoechst 33342/propidium iodide staining-based assay relative to control; assay type: cell-based

| IC50 [3] [µM] | inhibition at 24 h, 3 µM [5] [%] | Structure (SMILES) | IC50 [1] [µM] | inhibition [2] [%] | inhibition at 24 h, 3 µM [4] [%] | inhibition [6] [%] |
| --- | --- | --- | --- | --- | --- | --- |
| > 3 | < 50 | Cc1cc(Nc2nc(Nc3ccc(NC(=O)C4CC4)cc3)nc(N3CCCCC3)n2)n[nH]1 | > 3 | < 50 | < 50 | < 50 |
| > 3 | < 50 | Cc1[nH]nc(Nc2nc(Nc3ccc(NC(=O)C4CCCCC4)cc3)nc(N3CCOCC3)n2)c1C | > 3 | < 50 | < 50 | < 50 |
| > 3 | < 50 | Cc1cc(Nc2nc(Sc3ccc(NC(=O)C4CC4)cc3)nc(N3CCCCC3)n2)n[nH]1 | > 3 | < 50 | < 50 | < 50 |
| > 3 | < 50 | Cc1[nH]nc(Nc2cc(N3CCOCC3)nc(Nc3ccc(NC(=O)C4CC4)cc3)n2)c1C | > 3 | < 50 | < 50 | < 50 |
| 1.04 |  | Cc1cc(Nc2cc(N3CCOCC3)nc(Sc3ccc(NC(=O)C4CC4)cc3)n2)n[nH]1 | 1 |  |  |  |
| > 3 | < 50 | Cc1[nH]nc(Nc2nc(Nc3ccc(NC(=O)C4CC4)cc3)nc(N3CCN(C)CC3)n2)c1C | > 3 | < 50 | < 50 | < 50 |
| > 3 | < 50 | Cc1[nH]nc(Nc2nc(Nc3ccc(NC(=O)C4CCCCC4)cc3)nc(N3CCN(C)CC3)n2)c1C | > 3 | < 50 | < 50 | < 50 |
| > 3 | < 50 | Cc1cc(Nc2nc(Sc3ccc(NC(=O)C4CC4)cc3)nc(N3CCOCC3)n2)n[nH]1 | > 3 |  | < 50 |  |
| > 3 | < 50 | Cc1[nH]nc(Nc2nc(Sc3ccc(NC(=O)C4CCCCC4)cc3)nc(N3CCN(C)CC3)n2)c1C | > 3 | < 50 | < 50 | < 50 |
| > 3 | < 50 | Cc1cc(Nc2cc(N3CCCCC3)nc(Sc3ccc(NC(=O)C4CCCCC4)cc3)n2)n[nH]1 | 0.813 |  |  |  |
| 1 |  | Cc1cc(Nc2cc(N3CCCCC3)nc(Sc3ccc(NC(=O)C4CC4)cc3)n2)n[nH]1 | 1.32 |  |  |  |
| > 3 | < 50 | Cc1cc(Nc2nc(Nc3ccc(NC(=O)C4CCCCC4)cc3)nc(N3CCCCC3)n2)n[nH]1 | > 3 | < 50 | < 50 | < 50 |
| > 3 | < 50 | Cc1cc(Nc2nc(Nc3ccc(NC(=O)C4CCCCC4)cc3)nc(N3CCN(C)CC3)n2)n[nH]1 | > 3 | < 50 | < 50 | < 50 |
| 0.8 |  | Cc1cc(Nc2nc(Sc3ccc(NC(=O)C4CC4)cc3)nc(N3CCN(C)CC3)n2)n[nH]1 | 0.44 | < 50 |  |  |
| > 3 | < 50 | Cc1[nH]nc(Nc2cc(N3CCCCC3)nc(Nc3ccc(NC(=O)C4CC4)cc3)n2)c1C | > 3 | < 50 | < 50 | < 50 |
| > 3 | < 50 | Cc1cc(Nc2cc(N3CCN(C)CC3)nc(Nc3ccc(NC(=O)C4CCCCC4)cc3)n2)n[nH]1 | > 3 |  | < 50 |  |
| > 3 | < 50 | Cc1cc(Nc2nc(Sc3ccc(NC(=O)C4CCCCC4)cc3)nc(N3CCOCC3)n2)n[nH]1 | 2.17 | < 50 |  |  |
| > 3 | < 50 | Cc1[nH]nc(Nc2cc(N3CCN(C)CC3)nc(Sc3ccc(NC(=O)C4CCCCC4)cc3)n2)c1C | > 3 | < 50 | < 50 | < 50 |

| IC50 [3] [µM] | inhibition at 24 h, 3 µM [5] [%] | Structure (SMILES) | IC50 [1] [µM] | inhibition [2] [%] | inhibition at 24 h, 3 µM [4] [%] | inhibition [6] [%] |
| --- | --- | --- | --- | --- | --- | --- |
| > 3 | < 50 | Cc1cc(Nc2cc(N3CCOCC3)nc(Nc3ccc(NC(=O)C4CCCCC4)cc3)n2)n[nH]1 | 2.25 |  |  |  |
| > 3 | < 50 | Cc1cc(Nc2nc(Sc3ccc(NC(=O)C4CCCCC4)cc3)nc(N3CCCCC3)n2)n[nH]1 | > 3 | < 50 | < 50 | < 50 |
| > 3 | < 50 | Cc1cc(Nc2nc(Nc3ccc(NC(=O)C4CCCCC4)cc3)nc(N3CCOCC3)n2)n[nH]1 | 2.3 | < 50 |  | < 50 |
| < 0.6 |  | Cc1cc(Nc2cc(N3CCOCC3)nc(Sc3ccc(NC(=O)C4CCCCC4)cc3)n2)n[nH]1 | 0.214 |  |  |  |
| > 3 | < 50 | Cc1cc(Nc2nc(Nc3ccc(NC(=O)C4CC4)cc3)nc(N3CCOCC3)n2)n[nH]1 | > 3 |  | < 50 |  |
| > 3 | < 50 | Cc1[nH]nc(Nc2cc(N3CCOCC3)nc(Sc3ccc(NC(=O)C4CCCCC4)cc3)n2)c1C | > 3 | < 50 | < 50 | < 50 |
| > 3 | < 50 | Cc1[nH]nc(Nc2cc(N3CCN(C)CC3)nc(Nc3ccc(NC(=O)C4CC4)cc3)n2)c1C | > 3 | < 50 | < 50 | < 50 |
| > 3 | < 50 | Cc1[nH]nc(Nc2cc(N3CCCCC3)nc(Sc3ccc(NC(=O)C4CCCCC4)cc3)n2)c1C | > 3 | < 50 | < 50 | < 50 |
| > 3 | < 50 | Cc1cc(Nc2nc(Nc3ccc(NC(=O)C4CC4)cc3)nc(N3CCN(C)CC3)n2)n[nH]1 | > 3 | < 50 | < 50 | < 50 |
| > 3 | < 50 | Cc1[nH]nc(Nc2nc(Sc3ccc(NC(=O)C4CC4)cc3)nc(N3CCN(C)CC3)n2)c1C | > 3 | < 50 | < 50 | < 50 |
| > 3 | < 50 | Cc1[nH]nc(Nc2nc(Sc3ccc(NC(=O)C4CC4)cc3)nc(N3CCCCC3)n2)c1C | > 3 | < 50 | < 50 | < 50 |
| > 3 | < 50 | CCN1CCN(c2cc(Nc3n[nH]c(C)c3C)nc(Sc3ccc(NC(=O)C4CC4)cc3)n2)CC1 | > 3 | < 50 | < 50 | < 50 |
| > 3 | < 50 | Cc1[nH]nc(Nc2nc(Nc3ccc(NC(=O)C4CCCCC4)cc3)nc(N3CCCCC3)n2)c1C | > 3 | < 50 | < 50 | < 50 |
| > 3 | < 50 | Cc1[nH]nc(Nc2cc(N3CCN(C)CC3)nc(Nc3ccc(NC(=O)C4CCCCC4)cc3)n2)c1C | > 3 | < 50 | < 50 | < 50 |
| > 3 | < 50 | Cc1[nH]nc(Nc2cc(N3CCOCC3)nc(Nc3ccc(NC(=O)C4CCCCC4)cc3)n2)c1C | > 3 | < 50 | < 50 | < 50 |
| > 3 | < 50 | Cc1cc(Nc2cc(N3CCN(C)CC3)nc(Sc3ccc(NC(=O)C4CCCCC4)cc3)n2)n[nH]1 | < 0.6 | < 50 |  | < 50 |
| > 3 | < 50 | Cc1cc(Nc2cc(N3CCCCC3)nc(Nc3ccc(NC(=O)C4CCCCC4)cc3)n2)n[nH]1 | > 3 | < 50 | < 50 |  |
